# Assay results as given in paper PMC6598675 (Science signaling, 2019).
# Values joined by “and” are separate entries in the source; they are usually repeats but may differ in a detail not shown here. Equal entries are not always repeated. “Also recorded” adds a separate entry of the source.
# B1: CD80: murine costimulatory ligand CD80 (B7), recombinant, secreted, truncated ectodomain with a flexible linker and decahistidine tag (protein, UniProt Q00609 38-246, looked up)
# extracellular domain: VDEQLSKSVKDKVLLPCRYNSPHEDESEDRIYWQKHDKVVLSVIAGKLKVWPEYKNRTLYDNTTYSLIILGLVLSDRGTYSCVVQKKERGTYEVKHLALVKLSIKADFSTPNITESGNPSADTKRITCFASGGFPKPRFSWLENGRELPGINTTISQDPESELYTISSQLDFNTTRNHTIKCLIKYGDAHVSEDFTWEKPPEDPPDSKN
# modifications: extracellular domain flexible linker and decahistidine tag
# Experiments:
# [1] = system: primary mouse T cells (AND TCR transgenic), NFAT; assay: NFAT nuclear translocation of AND TCR T cells on pMHC supported bilayers; type: cell-based; conditions: for agonist strength (in words): AND TCR
# Summary of the method: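 Primary AND TCR-transgenic mouse T cells were retrovirally spinfected with NFAT-GFP (polybrene 4 μg/ml, days 3–4 post-activation) and sorted; most runs used NFAT-mCherry. Cells were added at 37°C onto Ni-chelating supported bilayers carrying His-tagged ICAM-1 (100–200 μm−2) and peptide-loaded MHC (0.1–2 μm−2). Landing was scored by RICM. NFAT activation was the nuclear/cytosolic intensity ratio. Threshold was the density near half-maximal response, with >30 cells per condition over five experiments.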
# AND TCR T cells [2] = type: cell-based, mouse
# Summary of the method: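 For each T cell, binding events and total dwell time were counted from RICM landing to first NFAT translocation. Counts were corrected for undetected prebleached events and for short events (0.8 s up to the time-lapse interval). Costimulation used His10-tagged recombinant murine CD80 ectodomain on the bilayer at 100–300 molecules/μm2. There were 7–15 cells per condition from three to seven experiments.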
# AND TCR T cells [3] = type: cell-based, mouse; remark: listed apart in the source
# AND TCR [4] = assay: Calculated probability of long-dwelling pMHC-TCR binding events; set-up: species or system mouse; conditions: single exponential unbinding kinetics from mean dwell time
# Summary of the method: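 The probability that a binding event lasts 40 s was calculated assuming single-exponential unbinding at the fitted, photobleaching-corrected mean dwell time. The 40 s receptor-level threshold came from spatiotemporal correlation analysis of pMHC trajectories grouped into signaling clusters.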
# AND TCR [5] = assay: Single-molecule TIRF imaging of pMHC-TCR binding events; set-up: species or system mouse; conditions: for pMHC-TCR binding / mobility under T cell (in words): 37°C, single-molecule TIRF
# Summary of the method: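 Atto647N-peptide-MHC binding under live T cells was imaged at 37°C by single-molecule TIRF, either at 2.5 mW/cm2 with 20 ms exposures or at 0.1 mW/cm2 with 500 ms exposures. Single-step unbinding was confirmed by Bayesian change-point detection. Dwell-time distributions (>3000 trajectories, ≥25 cells) were fitted to a single exponential and corrected for photobleaching using bilayer pMHC imaged under identical conditions. Bound fraction was normalised to RICM contact area.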
# 5c.c7 recombinant TCR = 5c.c7 recombinant TCR binding to MCC pMHC; ref [9], [10]; cited from earlier work
# [6] = low T102S pMHC density, cells that activated NFAT
molecule,measurement,setting,value
ANERADLIAYLKQASK [T102S pMHC],agonist strength (in words),[1],weak agonist
same,NFAT activation probability at low density,[1]; low T102S density,5% and ~ 5%
same,time to NFAT translocation (comparison in words),[1]; low T102S density vs threshold densities,took longer to translocate NFAT than those at threshold densities of either MCC or T102S pMHCs
same,NFAT activation probability at threshold density,[1]; threshold pMHC density,32%
same,rate of dwell time accumulation (in words),"AND TCR T cells [2]; low T102S density, activating cells vs cells that did not activate",indistinguishable from cells that did not active NFAT at threshold densities
same,"number of correlated pMHC tracks, activating cells","AND TCR T cells [3]; low T102S pMHC density, 30-s window, cells that activated NFAT",between two and nine correlated pMHC tracks
same,"number of correlated pMHC tracks, nonactivating cells","AND TCR T cells [3]; low T102S pMHC density, 30-s window, cells that did not activate NFAT",zero to three correlated pMHC tracks
same,"binding events within 2 mm and 30 s of another binding event, activating cells",AND TCR T cells [3]; [6],90%
same,effective mean dwell time after spatiotemporal correlation (in words),AND TCR T cells [3]; [6],could resemble long-dwelling MCC pMHC binding inputs in terms of mean dwell time
same,"binding events within the same space and time (2 mm, 30 s), nonactivating cells","AND TCR T cells [3]; low T102S pMHC density, cells that did not activate NFAT",68%
same,number of spatiotemporally correlated tracks (comparison in words),AND TCR T cells [3]; threshold conditions,more spatiotemporally correlated pMHC tracks than those exposed to MCC
same,probability that a pMHC-TCR binding event dwells for 40 s,AND TCR [4],0.02
"ANERADLIAYLKQATK [MCC pMHC, Moth cytochrome C 88–103 peptide]",agonist strength (in words),[1],strong agonist
same,pMHC-TCR binding / mobility under T cell (in words),AND TCR [5],bimodal mobility under a T cell (cyan) and unimodal mobility on the free supported membrane; also recorded: a substantial fraction of the all pMHC under the T cell are bound as long-lived species
same,difference in affinity MCC pMHC vs T102S pMHC,AND TCR [5]; range covered by strong and weak agonist,fivefold
same,probability that a pMHC-TCR binding event dwells for 40 s,AND TCR [4],0.43
same,"mean dwell time (<τoff>), 5c.c7 TCR",5c.c7 recombinant TCR,7.2 s
ANERADLIAYPKAATKF [K3 pMHC],agonist strength (in words),[1],moderate agonist
"ANERAELIAYLTQAAKGGSC [null pMHC, reference compound]",pMHC-TCR binding / mobility under T cell (in words),AND TCR [5],did not exhibit slowed pMHC-TCR complexes
B1,effect of costimulation on activation (in words),"AND TCR T cells [2]; CD80 on bilayer, 100 to 300 molecules/μm^2, cells that activated NFAT","cells that activated NFAT experienced a decrease in the time to activation, accumulated binding events, and cumulative dwell time"
